# System: MCF7
# Assay: Cytotoxicity against human MCF7 cells after 48 hrs by MTT assay
# Format: cell-based
# Conditions: MCF7, 48 h
# Summary of the method: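 MCF-7 cells were kept as monolayers in DMEM with 10% fetal calf serum and penicillin. They were plated at 1.2×10⁴ cells/well and grown 48 h before dosing. Compounds were dissolved as 20% DMSO stocks and diluted in complete medium. After 48 h exposure, MTT was added for 4 h at 37 °C and dissolved in DMSO. Absorbance was read at 570 nm (reference 655 nm); viability is relative to untreated cells. Triplicate, repeated thrice.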
smiles,measurement,value
Cc1ncc([N+](=O)[O-])n1CCO [METRONIDAZOLE],IC50,> 100 µM

# Source: ChEMBL document CHEMBL1250490, “Synthesis, characterization, antiamoebic activity and cytotoxicity of novel series of pyrazoline derivatives bearing quinoline tail” (Eur J Med Chem, 2010)
